The results in this text go back to ChEMBL document CHEMBL1124049, “Synthesis and biological characterization of pyridohomotropanes. Structure-activity relationships of conformationally restricted nicotinoids” (J Med Chem, 1988).

Assay [1] has as its target Neuronal acetylcholine receptor. The assay is described as follows: Inhibition of (-)-[3H]nicotine binding to rat brain membranes. The assay is classed as cell membranes, Membrane. In a few lines: (§1)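 Membranes from whole rat brain or Torpedo electric organ, homogenized in 30 volumes 0.05 M NaH2PO4 pH 7.0 and spun at 50000g for 30 min. Each tube held 2 mg brain protein or 1 mg electric organ protein, 1 × 10⁻⁹ M radioligand (final), and varied agent concentrations in 0.05 M NaPO4 pH 7.0.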

Assay [2] has the same target. The assay is described as follows: Inhibition of [3H]MCC binding to rat brain membranes. The assay is classed as cell membranes, Membrane. Put shortly: as §1
The target of assay [3] is T1, Acetylcholine receptor (Torpedo californica, UniProt P02710+P02712+P02714+P02718). The assay is described as follows: inhibition of (-)-[3H]nicotine binding to torpedo electroplax membranes. In a few lines: as §1
T1 sequence (P02710 whole entry): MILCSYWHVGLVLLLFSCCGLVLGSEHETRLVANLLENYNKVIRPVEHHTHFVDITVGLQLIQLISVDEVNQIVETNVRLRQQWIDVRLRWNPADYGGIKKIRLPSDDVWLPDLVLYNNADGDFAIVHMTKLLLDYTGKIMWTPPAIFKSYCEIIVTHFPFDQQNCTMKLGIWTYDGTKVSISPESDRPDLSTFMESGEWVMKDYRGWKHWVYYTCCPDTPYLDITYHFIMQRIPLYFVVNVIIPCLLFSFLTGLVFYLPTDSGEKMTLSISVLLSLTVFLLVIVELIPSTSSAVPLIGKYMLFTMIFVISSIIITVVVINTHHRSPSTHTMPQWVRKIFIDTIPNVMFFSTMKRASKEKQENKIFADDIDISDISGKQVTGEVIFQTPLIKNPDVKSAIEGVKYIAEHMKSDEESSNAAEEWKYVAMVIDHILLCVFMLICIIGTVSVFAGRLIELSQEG
T1 sequence (P02712 whole entry): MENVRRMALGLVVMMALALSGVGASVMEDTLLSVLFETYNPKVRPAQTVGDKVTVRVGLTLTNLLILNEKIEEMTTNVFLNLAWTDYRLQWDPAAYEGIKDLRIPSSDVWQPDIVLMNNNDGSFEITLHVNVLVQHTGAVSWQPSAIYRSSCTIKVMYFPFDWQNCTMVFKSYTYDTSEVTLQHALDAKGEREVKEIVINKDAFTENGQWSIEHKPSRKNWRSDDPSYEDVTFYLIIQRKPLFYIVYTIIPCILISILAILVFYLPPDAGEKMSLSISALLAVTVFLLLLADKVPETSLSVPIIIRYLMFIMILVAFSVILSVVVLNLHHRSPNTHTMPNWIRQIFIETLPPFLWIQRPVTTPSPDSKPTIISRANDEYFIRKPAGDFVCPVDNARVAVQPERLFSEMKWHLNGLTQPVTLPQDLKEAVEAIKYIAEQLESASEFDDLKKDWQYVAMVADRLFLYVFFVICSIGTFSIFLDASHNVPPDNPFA
T1 sequence (P02718 whole entry): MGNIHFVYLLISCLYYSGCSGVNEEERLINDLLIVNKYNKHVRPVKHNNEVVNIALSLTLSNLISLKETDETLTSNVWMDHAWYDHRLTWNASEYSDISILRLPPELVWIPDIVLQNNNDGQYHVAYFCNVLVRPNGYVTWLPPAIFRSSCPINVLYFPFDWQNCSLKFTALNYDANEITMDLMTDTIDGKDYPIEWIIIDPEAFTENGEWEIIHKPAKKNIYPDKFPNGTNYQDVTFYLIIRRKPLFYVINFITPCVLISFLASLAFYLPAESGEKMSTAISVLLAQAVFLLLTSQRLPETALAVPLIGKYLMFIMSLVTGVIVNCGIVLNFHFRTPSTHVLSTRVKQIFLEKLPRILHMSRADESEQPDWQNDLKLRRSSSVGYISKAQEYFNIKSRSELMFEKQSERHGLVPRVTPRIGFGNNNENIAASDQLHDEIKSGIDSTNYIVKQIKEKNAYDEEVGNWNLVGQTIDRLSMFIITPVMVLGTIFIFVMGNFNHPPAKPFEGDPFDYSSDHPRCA
T1 sequence (P02714 whole entry): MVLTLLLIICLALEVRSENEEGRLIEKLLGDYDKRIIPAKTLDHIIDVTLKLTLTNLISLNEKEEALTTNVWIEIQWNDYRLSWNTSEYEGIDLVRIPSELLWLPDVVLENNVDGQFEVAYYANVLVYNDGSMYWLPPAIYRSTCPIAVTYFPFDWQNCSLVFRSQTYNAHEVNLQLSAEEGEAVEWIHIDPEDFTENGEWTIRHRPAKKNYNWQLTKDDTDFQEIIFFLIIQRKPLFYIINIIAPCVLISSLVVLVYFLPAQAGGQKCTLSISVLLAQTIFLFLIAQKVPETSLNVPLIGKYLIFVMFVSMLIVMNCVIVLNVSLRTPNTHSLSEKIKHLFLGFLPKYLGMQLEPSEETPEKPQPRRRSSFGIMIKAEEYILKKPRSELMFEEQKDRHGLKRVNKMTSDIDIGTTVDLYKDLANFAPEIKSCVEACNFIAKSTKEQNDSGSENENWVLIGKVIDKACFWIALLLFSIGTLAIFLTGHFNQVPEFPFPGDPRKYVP
The species named for assay [4] is Rattus norvegicus. The assay is described as follows: Effective dose required to produce prostration after injection into rat's fourth ventricle. The assay is classed as functional. Put shortly: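 Rats given various doses into the fourth ventricle through chronically implanted cannulae, in 1 μL. Prostration of the limbs was scored, from hind-limb prostration with forelimb weakness up to prostration of all four limbs.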

In assay [5] the target is T1, Acetylcholine receptor. The assay is described as follows: Inhibition of [3H]MCC binding to torpedo electroplax membranes. In a few lines:
as §1

The species entered for assay [6] is Rattus norvegicus. The assay is described as follows: Potency for prostration assay, relative to PHT. Format: functional.

SMILES strings stand for the structures.

With `Cc1nccc2c1C1CCC(CC2)N1` (centres undefined), the IC50 in assay [1] stood at 0.9 µM; in assay [2], 0.7 µM; at Acetylcholine receptor [3] it was 0.3 µM; at Acetylcholine receptor [5], 0.3 µM. The ED50 in the assay listed under Rattus norvegicus [4] worked out at 500 nmol. In addition, the Relative potency in the assay filed under Rattus norvegicus [6] is recorded as 0.02.
With `c1cc2c(cn1)C1CCC(CC2)N1` (centres undefined), the 50% inhibitory concentration (IC50) came to 0.005 µM in assay [1], 0.01 µM in assay [2], 0.001 µM on Acetylcholine receptor [3] and 0.0001 µM at Acetylcholine receptor [5]. Also, the ED50 in the assay filed under Rattus norvegicus [4] was found to be 10 nmol. Also, in the assay filed under Rattus norvegicus [6], the Relative potency is on record as 1.
As to `CN1C2CCc3ccncc3C1CC2` (centres undefined), the IC50 turned out to be 1 µM in assay [1], 3 µM in assay [2], 0.8 µM at Acetylcholine receptor [3] and 2 µM at Acetylcholine receptor [5]. Moreover, the ED50 in the assay filed under Rattus norvegicus [4] stood at 500 nmol. Further, the Relative potency in the assay listed under Rattus norvegicus [6] turned out to be 0.02.
In the case of `CN1CCC[C@H]1c1cccnc1` [NICOTINE], the results for the IC50 at Acetylcholine receptor [3] and at Acetylcholine receptor [5] were 0.004 µM and 0.001 µM, respectively. The molecule also had an ED50 in the assay listed under Rattus norvegicus [4] of 10 nmol.
In the case of `c1cncc([C@@H]2CCCN2)c1` [NORNICOTINE], the values for the IC50 on Acetylcholine receptor [3] and at Acetylcholine receptor [5] were 0.1 µM and 0.3 µM, respectively. The ED50 in the assay listed under Rattus norvegicus [4] came to 75 nmol.
